From ChEMBL document CHEMBL5649170, “Sustained microglial depletion with CSF1R inhibitor impairs parenchymal plaque development in an Alzheimer's disease model” (Nat Commun, 2019)
Active and inactive are the calls of the source. The calls are words filed in the database; no cut-off is given here.

Key:
Activin receptor type-1B = Activin receptor type-1B (Homo sapiens, UniProt P36896); assay: Inhibition of ACVR1B (unknown origin)
[1] = molecular target: ALK tyrosine kinase receptor (Homo sapiens, UniProt Q9UM73); assay: Inhibition of ALK (unknown origin)
[2] = molecular target: Tyrosine-protein kinase BTK (Homo sapiens, UniProt Q06187); assay: Inhibition of BTK (unknown origin)
[3] = molecular target: Casein kinase I isoform gamma-3 (Homo sapiens, UniProt Q9Y6M4); assay: Inhibition of CSNK1G3 (unknown origin)
Ephrin type-B receptor 2 = Ephrin type-B receptor 2 (Homo sapiens, UniProt P29323); assay: Inhibition of EPHB2 (unknown origin)
[4] = molecular target: Homeodomain-interacting protein kinase 1 (Homo sapiens, UniProt Q86Z02); assay: Inhibition of HIPK1 (unknown origin)
[5] = molecular target: Homeodomain-interacting protein kinase 2 (Homo sapiens, UniProt Q9H2X6); assay: Inhibition of HIPK2 (unknown origin)
[6] = molecular target: Interleukin-1 receptor-associated kinase 4 (Homo sapiens, UniProt Q9NWZ3); assay: Inhibition of IRAK4 (unknown origin)
[7] = molecular target: Mitogen-activated protein kinase 1 (Homo sapiens, UniProt P28482); assay: Inhibition of MAPK1 (unknown origin)
[8] = molecular target: Phosphatidylinositol 4,5-bisphosphate 3-kinase catalytic subunit gamma isoform (Homo sapiens, UniProt P48736); assay: Inhibition of PIK3CG (unknown origin)
[9] = molecular target: Protein kinase C delta type (Homo sapiens, UniProt Q05655); assay: Inhibition of PRKCD (unknown origin)
[10] = molecular target: Serine/threonine-protein kinase D3 (Homo sapiens, UniProt O94806); assay: Inhibition of PRKCN (unknown origin)
[11] = molecular target: Proto-oncogene tyrosine-protein kinase receptor Ret (Homo sapiens, UniProt P07949, Y791F); assay: Inhibition of RET Y791F mutant (unknown origin)
[12] = molecular target: Serine/threonine-protein kinase SIK2 (Homo sapiens, UniProt Q9H0K1); assay: Inhibition of SNF1LK2 (unknown origin)
[13] = AUC (0 to infinity) in mouse at 1.92 mg/kg, iv administered as single dose; type: ADME, organism-based; conditions: in vivo
[14] = AUC (0 to infinity) in male rat at 1.13 mg/kg, iv administered as single dose; type: ADME, organism-based; conditions: in vivo
[15] = Drug concentration in mouse plasma at 300 ppm administered as rodent chow for 14 days; type: ADME, cell-free; conditions: route po, time 14 day
[16] = Toxicity in wildtype mouse assessed as number of closed arm entries at 1200 ppm administered as rodent chow for 10 to 24 weeks by Elevated plus maze test (reference value: 11 to 33); conditions: in vivo, po, time 10-24 weeks
[17] = Toxicity in wildtype mouse assessed as time spent in closed arm at 1200 ppm administered as rodent chow for 10 to 24 weeks by Elevated plus maze test (reference value: 73.3 to 220.6 sec); conditions: in vivo, po, time 10-24 weeks
[18] = Toxicity in wildtype mouse assessed as distance traveled at 1200 ppm administered as rodent chow for 10 to 24 weeks by Open field test (reference value: 13.381 to 26.996 meter); conditions: in vivo, po, time 10-24 weeks
[19] = Toxicity in wildtype mouse assessed as number of entries to perimeter zone at 1200 ppm administered as rodent chow for 10 to 24 weeks by Open field test (reference value: 20 to 64); conditions: in vivo, po, time 10-24 weeks
[20] = Toxicity in wildtype mouse assessed as number of triads at 1200 ppm administered as rodent chow for 10 to 24 weeks by Y-maze test (reference value: 4 to 9); conditions: in vivo, po, time 10-24 weeks
Mus musculus [21] = assay: Antialzheimer activity in 5XFAD mouse assessed as microglial elimination in thalamus by measuring reduction in Thio-S positive plaques at 1200 ppm administered as rodent chow for 14 weeks by Thio-S staining based confocal microscopic analysis; type: functional, organism-based; conditions: route po
Mus musculus [22] = assay: Antialzheimer activity in 5XFAD mouse assessed as iron reactivity by measuring hemosiderin intensity of prussian blue staining in […] cortex at 1200 ppm administered as rodent chow starting from 1.5 months and measured after 7 months by confocal microscopic analysis (reference value: 0.1 to 4.791 a.u.); type: functional; conditions: route po, time 5.5 months, 4015 h
In short: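 Wild-type or 5xFAD mice fed PLX5622 (1200 ppm) in AIN-76A chow from 1.5 months of age, examined in 4- and 7-month-old cohorts. Brain sections stained with a Prussian blue kit per kit instructions to detect iron deposits (microbleeds).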

Mus musculus [23] = assay: Antialzheimer activity in 5XFAD mouse assessed as percent change in claudin-5 intensity of Thio-S negative retro spinal cortex at 1200 ppm administered as rodent chow starting from 1.5 months and measured after 4 months by immunolabeling analysis relative to control; type: functional; conditions: route po, time 2.5 months, 1825 h
Mus musculus [24] = assay: Effect on APP processing pathway in wildtype mouse assessed as C83 protein signal intensity in cortex at 1200 ppm administered as rodent starting from 1.5 months and measured after 7 months (reference value: 2.769 to 56.642 %); type: functional; conditions: route po, time 5.5 months, 4015 h
Mus musculus [25] = assay: Effect on APP processing pathway in 5XFAD mouse assessed as PEN2 protein signal intensity in cortex at 1200 ppm administered as rodent starting from 1.5 months and measured after 7 months (reference value: 13.636 to 217.511 %); type: functional; conditions: route po, time 5.5 months, 4015 h
[26] = Effect on Csf1r RPKM gene expression in wild type mouse hippocampus at 1200 ppm administered as rodent chow starting from 1.5 months and measured after 7 months by RNA-Seq analysis (reference value: 18.240 to 20.004 RPKM); type: functional; conditions: route po, time 5.5 months, 4015 h
[27] = Effect on C1qa gene expression in 5XFAD mouse thalamus at 1200 ppm administered as rodent chow starting from 1.5 months and measured after 7 months by RNA-Seq analysis (reference value: 36.243 to 61.660 RPKM); type: functional; conditions: route po, time 5.5 months, 4015 h
In short: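 WT and 5xFAD mice were treated with 1200 ppm PLX5622 chow or control chow from 1.5 to 7 months of age. Brains were microdissected into cortex, hippocampus and thalamus, and RNA was extracted from tissue powder. Whole-transcriptome RNA-Seq libraries were sequenced, with n = 4 per group per region (48 samples).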

[28] = Effect on Spi1 gene expression in wild type mouse hippocampus at 1200 ppm administered as rodent chow starting from 1.5 months and measured after 7 months by RNA-Seq analysis (reference value: 1.111 to 1.682 RPKM); type: functional; conditions: route po, time 5.5 months, 4015 h
[29] = Effect on Rtn4r gene expression in wildtype mouse hippocampus assessed as percent change in Reads Per kilo base per Million mapped reads at 1200 ppm administered as rodent chow starting from 1.5 months and measured after 7 months by RNA-Seq analysis (reference value: 88.030 to 132.504 %); type: functional; conditions: route po, time 5.5 months, 4015 h
[30] = Prevention of Dusp5 gene downregulation in 5XFAD mouse hippocampus assessed as percent change in Reads Per kilo base per Million mapped reads at 1200 ppm administered as rodent chow starting from 1.5 months and measured after 7 months by RNA-Seq analysis (reference value: 41.082 to 74.744 %); type: functional; conditions: route po, time 5.5 months, 4015 h
Mus musculus [31] = assay: Prevention of Gabrb2 gene downregulation in 5XFAD mouse hippocampus at 1200 ppm administered as rodent chow starting from 1.5 months and measured after 7 months by Nanostring analysis; type: functional, tissue-based; conditions: route po, time 5.5 months

Activin receptor type-1B, sequence (P36896 whole entry): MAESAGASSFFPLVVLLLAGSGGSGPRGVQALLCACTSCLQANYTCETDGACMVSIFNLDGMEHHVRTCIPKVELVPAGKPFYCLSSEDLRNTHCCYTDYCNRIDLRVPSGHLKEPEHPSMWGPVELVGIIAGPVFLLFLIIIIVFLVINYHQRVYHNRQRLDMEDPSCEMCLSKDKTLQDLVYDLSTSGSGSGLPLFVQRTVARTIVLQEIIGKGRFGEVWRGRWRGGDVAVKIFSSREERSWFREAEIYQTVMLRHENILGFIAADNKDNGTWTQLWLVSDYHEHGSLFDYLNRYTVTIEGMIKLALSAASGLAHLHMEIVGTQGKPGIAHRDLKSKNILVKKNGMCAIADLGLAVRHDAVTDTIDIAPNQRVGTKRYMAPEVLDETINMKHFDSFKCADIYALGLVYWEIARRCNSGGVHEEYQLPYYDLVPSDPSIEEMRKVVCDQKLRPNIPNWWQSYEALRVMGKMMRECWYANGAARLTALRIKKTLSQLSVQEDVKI
Interleukin-1 receptor-associated kinase 4, sequence (Q9NWZ3 whole entry): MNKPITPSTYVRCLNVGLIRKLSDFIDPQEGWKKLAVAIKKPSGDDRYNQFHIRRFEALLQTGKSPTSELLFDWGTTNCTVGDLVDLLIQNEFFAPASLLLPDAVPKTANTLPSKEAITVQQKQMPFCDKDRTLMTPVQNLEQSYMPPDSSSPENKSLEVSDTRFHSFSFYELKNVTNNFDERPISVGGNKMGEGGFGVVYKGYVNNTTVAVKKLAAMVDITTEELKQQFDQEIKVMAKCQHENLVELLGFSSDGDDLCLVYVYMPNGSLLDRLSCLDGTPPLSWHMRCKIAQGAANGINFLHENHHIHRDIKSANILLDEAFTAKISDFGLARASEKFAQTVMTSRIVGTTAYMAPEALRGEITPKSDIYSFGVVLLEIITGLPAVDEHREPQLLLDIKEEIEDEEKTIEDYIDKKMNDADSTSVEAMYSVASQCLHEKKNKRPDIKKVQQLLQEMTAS
Serine/threonine-protein kinase D3, sequence (O94806 whole entry): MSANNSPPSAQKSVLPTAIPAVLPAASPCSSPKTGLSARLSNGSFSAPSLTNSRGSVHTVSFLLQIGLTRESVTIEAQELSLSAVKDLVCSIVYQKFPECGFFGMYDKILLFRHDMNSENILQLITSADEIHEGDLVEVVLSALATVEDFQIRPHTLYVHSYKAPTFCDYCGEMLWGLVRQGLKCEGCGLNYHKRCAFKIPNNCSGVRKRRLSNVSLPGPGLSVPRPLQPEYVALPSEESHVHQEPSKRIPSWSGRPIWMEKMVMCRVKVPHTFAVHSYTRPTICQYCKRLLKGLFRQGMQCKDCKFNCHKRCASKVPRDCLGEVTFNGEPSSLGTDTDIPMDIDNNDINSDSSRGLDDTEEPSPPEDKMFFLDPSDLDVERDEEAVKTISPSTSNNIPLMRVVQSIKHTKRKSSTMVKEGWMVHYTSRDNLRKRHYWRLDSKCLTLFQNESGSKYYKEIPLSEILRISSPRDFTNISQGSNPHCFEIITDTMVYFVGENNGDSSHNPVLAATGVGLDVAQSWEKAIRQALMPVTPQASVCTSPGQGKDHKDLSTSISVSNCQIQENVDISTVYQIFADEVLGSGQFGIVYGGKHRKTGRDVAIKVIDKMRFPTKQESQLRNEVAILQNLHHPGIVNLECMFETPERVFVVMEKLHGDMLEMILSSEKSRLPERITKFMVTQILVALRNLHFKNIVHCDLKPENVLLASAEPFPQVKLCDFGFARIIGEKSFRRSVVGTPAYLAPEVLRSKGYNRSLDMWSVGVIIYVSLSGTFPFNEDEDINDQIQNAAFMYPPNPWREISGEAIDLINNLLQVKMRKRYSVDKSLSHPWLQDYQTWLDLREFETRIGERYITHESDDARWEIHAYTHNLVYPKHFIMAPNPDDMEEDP
Homeodomain-interacting protein kinase 2, sequence (Q9H2X6 whole entry): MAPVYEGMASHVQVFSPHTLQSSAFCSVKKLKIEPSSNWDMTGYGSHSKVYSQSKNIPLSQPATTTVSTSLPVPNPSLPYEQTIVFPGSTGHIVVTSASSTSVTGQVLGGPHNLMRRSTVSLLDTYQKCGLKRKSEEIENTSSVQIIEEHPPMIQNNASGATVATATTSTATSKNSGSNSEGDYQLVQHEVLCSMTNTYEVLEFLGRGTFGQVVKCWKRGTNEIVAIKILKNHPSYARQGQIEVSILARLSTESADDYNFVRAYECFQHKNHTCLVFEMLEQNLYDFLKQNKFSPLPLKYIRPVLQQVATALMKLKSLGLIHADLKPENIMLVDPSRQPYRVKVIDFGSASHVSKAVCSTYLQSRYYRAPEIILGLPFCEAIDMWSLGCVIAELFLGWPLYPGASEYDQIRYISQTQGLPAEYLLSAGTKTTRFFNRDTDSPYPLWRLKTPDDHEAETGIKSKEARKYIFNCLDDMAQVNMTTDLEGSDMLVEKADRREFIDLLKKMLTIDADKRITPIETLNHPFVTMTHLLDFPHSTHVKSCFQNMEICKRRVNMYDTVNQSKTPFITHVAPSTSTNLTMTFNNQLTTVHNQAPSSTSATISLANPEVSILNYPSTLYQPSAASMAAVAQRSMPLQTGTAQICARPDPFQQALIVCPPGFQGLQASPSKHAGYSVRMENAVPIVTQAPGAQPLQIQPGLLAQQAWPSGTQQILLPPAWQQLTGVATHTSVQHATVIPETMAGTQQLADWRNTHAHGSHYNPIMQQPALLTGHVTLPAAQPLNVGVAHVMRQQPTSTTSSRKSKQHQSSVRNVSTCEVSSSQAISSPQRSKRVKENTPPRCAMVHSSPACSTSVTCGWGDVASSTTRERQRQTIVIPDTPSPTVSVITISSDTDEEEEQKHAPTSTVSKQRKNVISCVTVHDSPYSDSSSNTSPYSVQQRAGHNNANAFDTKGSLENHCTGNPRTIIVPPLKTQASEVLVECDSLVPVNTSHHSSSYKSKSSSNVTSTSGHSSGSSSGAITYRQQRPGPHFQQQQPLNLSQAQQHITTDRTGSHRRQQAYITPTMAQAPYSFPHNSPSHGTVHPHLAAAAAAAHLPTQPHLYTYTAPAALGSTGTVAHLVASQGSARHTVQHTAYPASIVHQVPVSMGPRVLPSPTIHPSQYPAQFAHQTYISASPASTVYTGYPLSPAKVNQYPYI
Proto-oncogene tyrosine-protein kinase receptor Ret, sequence (P07949 29-1114 Y791F limits assumed): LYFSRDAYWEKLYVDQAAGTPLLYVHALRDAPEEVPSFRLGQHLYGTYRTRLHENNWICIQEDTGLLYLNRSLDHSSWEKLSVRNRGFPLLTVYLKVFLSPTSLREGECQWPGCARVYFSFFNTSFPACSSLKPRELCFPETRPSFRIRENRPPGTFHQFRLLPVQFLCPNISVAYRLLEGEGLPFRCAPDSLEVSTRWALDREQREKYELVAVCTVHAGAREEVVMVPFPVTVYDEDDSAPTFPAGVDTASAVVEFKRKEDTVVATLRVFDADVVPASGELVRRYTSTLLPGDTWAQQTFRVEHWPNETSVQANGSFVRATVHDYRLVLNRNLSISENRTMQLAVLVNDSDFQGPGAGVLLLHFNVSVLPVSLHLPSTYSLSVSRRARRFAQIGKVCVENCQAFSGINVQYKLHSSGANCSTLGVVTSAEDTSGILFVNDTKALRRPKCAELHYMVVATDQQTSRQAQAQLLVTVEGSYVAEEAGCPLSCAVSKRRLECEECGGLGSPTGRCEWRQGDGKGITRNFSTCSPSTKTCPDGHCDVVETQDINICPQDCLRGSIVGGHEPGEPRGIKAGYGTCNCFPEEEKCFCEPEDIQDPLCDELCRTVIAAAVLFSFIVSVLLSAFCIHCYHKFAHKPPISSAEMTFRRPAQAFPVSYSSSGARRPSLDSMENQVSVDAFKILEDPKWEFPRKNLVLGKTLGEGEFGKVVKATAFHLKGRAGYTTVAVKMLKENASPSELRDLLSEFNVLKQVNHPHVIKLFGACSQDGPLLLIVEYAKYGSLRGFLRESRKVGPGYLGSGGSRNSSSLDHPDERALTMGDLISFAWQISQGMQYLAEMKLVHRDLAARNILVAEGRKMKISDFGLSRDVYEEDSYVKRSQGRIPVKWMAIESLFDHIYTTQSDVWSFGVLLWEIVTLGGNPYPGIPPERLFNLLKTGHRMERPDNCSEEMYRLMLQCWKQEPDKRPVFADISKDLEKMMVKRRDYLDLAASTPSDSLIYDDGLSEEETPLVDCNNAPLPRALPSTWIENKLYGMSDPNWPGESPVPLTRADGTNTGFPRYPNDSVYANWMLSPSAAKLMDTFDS
Mitogen-activated protein kinase 1, sequence (P28482 whole entry, canonical isoform): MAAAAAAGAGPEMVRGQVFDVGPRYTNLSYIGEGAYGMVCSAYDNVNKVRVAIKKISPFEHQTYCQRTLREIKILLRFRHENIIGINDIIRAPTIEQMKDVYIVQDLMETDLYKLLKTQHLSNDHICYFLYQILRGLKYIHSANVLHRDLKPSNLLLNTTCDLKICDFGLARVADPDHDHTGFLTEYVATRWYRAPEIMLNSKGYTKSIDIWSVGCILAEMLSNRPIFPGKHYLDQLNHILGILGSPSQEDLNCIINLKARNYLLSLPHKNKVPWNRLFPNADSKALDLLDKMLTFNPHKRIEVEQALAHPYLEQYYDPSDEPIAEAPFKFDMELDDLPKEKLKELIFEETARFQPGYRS
Casein kinase I isoform gamma-3, sequence (Q9Y6M4 whole entry, canonical isoform): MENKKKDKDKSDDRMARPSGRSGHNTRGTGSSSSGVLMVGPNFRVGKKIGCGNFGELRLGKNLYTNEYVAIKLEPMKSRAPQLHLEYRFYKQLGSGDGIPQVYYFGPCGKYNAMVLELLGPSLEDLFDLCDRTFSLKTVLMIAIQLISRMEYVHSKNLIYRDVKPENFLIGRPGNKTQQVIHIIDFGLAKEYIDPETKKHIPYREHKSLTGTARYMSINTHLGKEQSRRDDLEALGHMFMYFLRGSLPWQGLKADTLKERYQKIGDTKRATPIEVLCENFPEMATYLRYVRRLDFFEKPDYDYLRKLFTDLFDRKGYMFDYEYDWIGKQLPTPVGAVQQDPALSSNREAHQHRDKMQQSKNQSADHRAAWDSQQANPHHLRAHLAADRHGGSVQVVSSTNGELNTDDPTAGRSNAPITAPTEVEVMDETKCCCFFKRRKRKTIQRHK

## COc1ncc(F)cc1CNc1ccc(Cc2c[nH]c3ncc(C)cc23)c(F)n1 [PLX-5622]
Activin receptor type-1B
  IC50: > 1 µM
[1]
  IC50: > 1 µM
[2]
  IC50: > 1 µM
[3]
  IC50: > 1 µM
Ephrin type-B receptor 2
  IC50: > 1 µM
[4]
  IC50: > 1 µM
[5]
  IC50: > 1 µM
[6]
  IC50: > 1 µM
[7]
  IC50: > 1 µM
[8]
  IC50: > 1 µM
[9]
  IC50: > 1 µM
[10]
  IC50: > 1 µM
[11]
  IC50: > 1 µM
[12]
  IC50: > 1 µM
[13]
  AUC(0-inf): 15500 ng·h/mL
[14]
  AUC(0-inf): 2630 ng·h/mL
[15]
  concentration at 336 h: 4340 ng/mL
[16]
  Activity: 14
[17]
  Time: 90.5 s
[18]
  Activity: 9.067 m
[19]
  Activity: 13
[20]
  Activity: 3
Mus musculus [21]
  Activity: inactive
Mus musculus [22]
  Flu intensity: 2.499 a.u.
Mus musculus [23]
  Activity: 70.238%
Mus musculus [24]
  Activity: 9.38%
Mus musculus [25]
  Activity: 7.565%
[26]
  Activity: 0.238 RPKM
[27]
  Activity: 0.199 RPKM
[28]
  Activity: 0.055 RPKM
[29]
  Activity: 89.887%
[30]
  Activity: 83.733%
Mus musculus [31]
  Activity: Active
